One block for each substance: values may come before it. Ends that are not written are not given here.
How the values were obtained:
KRIT1 FERM domain = KRIT1 FERM domain (Homo sapiens, UniProt O00522); type: binding; conditions: GFP-KRIT1 F123 from HEK293 cell lysates, immunoblot
zebrafish embryos = test: Zebrafish dilated heart phenotype after San MO and cRNA coinjection; type: in vivo, Danio rerio (zebrafish); conditions: 1 ng MO injected alone at one-cell stage, scored at 48 hpf
HUVECs = test: Myosin light chain phosphorylation; type: cell-based, human; conditions: siRNA-resistant KRIT1 coexpressed with anti-KRIT1 siRNA in HUVECs, immunoblot
Outline: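 HUVECs were kept in supplemented EC medium and nucleofected with anti-KRIT1 siRNA, alone or together with cDNA for WT or L717,721A KRIT1. Phospho-myosin light chain was then assessed by immunoblotting.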

HUVEC = test: Immunofluorescence localization of HA-KRIT1 at EC-cell junctions; type: cell-based, human; conditions: HA-tagged KRIT1 transfected HUVECs, 24 h, colocalization with VE-cadherin
Outline: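 HUVECs in supplemented EC medium, nucleofected with HA-KRIT1 WT or L717,721A, plated on fibronectin-coated coverslips at ~90% confluence, grown 24 h; fixed 3.7% PFA 30 min, 0.2% Triton X-100 5 min, 10% goat serum block 1 h; mouse anti-HA plus rabbit anti-VE-cadherin 3 h RT, Alexa 488/568 secondaries 1 h; spinning-disk confocal, 40× oil, z-slices; ≥3 independent experiments.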

Chain of KRIT1 FERM domain (O00522 420-734 limits assumed): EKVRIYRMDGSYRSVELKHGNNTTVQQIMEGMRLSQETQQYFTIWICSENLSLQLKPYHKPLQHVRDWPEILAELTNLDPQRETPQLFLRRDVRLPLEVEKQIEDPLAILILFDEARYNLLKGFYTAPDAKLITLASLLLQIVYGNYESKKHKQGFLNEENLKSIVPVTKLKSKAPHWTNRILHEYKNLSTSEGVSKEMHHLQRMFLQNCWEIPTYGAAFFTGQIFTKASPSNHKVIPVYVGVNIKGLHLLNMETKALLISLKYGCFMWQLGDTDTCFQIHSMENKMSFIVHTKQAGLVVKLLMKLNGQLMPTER

KRIT1 binding (KRIT1 FERM domain): no effect on KRIT1 binding
Substance: HEG1 C26 NAFA (SRHSCIFPGQYAPSAISDESRRRDYF; not fully specified)

Substance: 5′-TTGAAGTCTCACTTTTGTCTCCATG-3′ (morpholino, further chemistry not given here) [San MO]
heart dilation, zebrafish embryos (zebrafish embryos): 95%

Substance: KRIT1: HA-tagged full-length wild-type human KRIT1 expressed in HUVECs
effect on increased myosin light chain phosphorylation caused by KRIT1 silencing (HUVECs): reversed this effect
localization at EC-cell junctions (HUVEC): localized at EC–cell junctions
